According to ChEMBL document CHEMBL3822382 (Eur J Med Chem, 2016):
Activity calls are given as the source filed them. No cut-off for these calls is given here.

How the values were obtained:
[1] = Cytotoxicity against fertilized white leghorn chicken embryos in CAM model assessed as lethality at 2.5 nmol after 24 hrs relative to control; assay type: organism-based, Gallus gallus; details: in vivo
518A2 = test: Induction of microtubule disruption in human 518A2 cells at 100 nM incubated for 24 hrs by DAPI staining based immunofluorescence microscopic analysis; assay type: cell-based
Method in brief: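 518A2 cells (25,000/well) on coverslips treated 24 h with 100 nM. Cells fixed in 4% formaldehyde, permeabilized and blocked (Triton X-100/BSA). Stained with mouse anti-alpha-tubulin (37 °C, 1 h) and AlexaFluor-488 secondary; nuclei counterstained with DAPI (1 µg/mL). Imaged by fluorescence microscopy at 400×.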

HT-29 [2] = test: Cell cycle arrest in combretastatin A-4 resistant human HT-29 cells assessed as accumulation at G2 phase at 50 nM after 24 hrs by propidium iodide staining-based flow cytometry (reference value: 15.6 +/- 0.1%); assay type: functional
HT-29 [3] = test: Antivascular activity against in combretastatin A-4 resistant human HT-29 cells xenografted in fertilized white leghorn chicken egg chorioallantoic membrane assessed as loss of cell to cell interaction at 5 nmol after 24 hrs by hematoxylin and eosin staining based stereomicroscopic analysis; assay type: functional
Method in brief: (§1)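 Pellets of 1 × 10⁶ HT-29 cells in 10 μL of 1:1 matrigel/serum-free RPMI (gelled 30 min, 37 °C) were placed on the CAM of fertilized eggs and left 48 h. Then 100 μL of a 50 μM PBS dilution (5 nmol) was pipetted outside a silicon ring around the pellet; DMSO served as control. After 24 h, stereomicroscopy was done, and micro-xenografts were explanted, formalin-fixed, paraffin-embedded and HE-stained.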

[4] = Cell cycle arrest in human 518A2 cells assessed as apoptotic index ratio at 100 nM after 24 hrs by propidium iodide staining-based flow cytometry relative to control; assay type: functional
1411HP [5] = test: Vascular disrupting activity against multidrug resistant human 1411HP cells xenografted in athymic nude mouse assessed as discoloration of tumor at 100 mg/kg, ip after 24 hrs; assay type: functional, organism-based
Method in brief: (§2)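 Athymic nude mice carried subcutaneous flank xenografts from 8 million cells in PBS. A single intraperitoneal dose of 100 mg/kg was given, and tumor discoloration was photographed 24 h later.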

HT-29 [6] = test: Cell cycle arrest in combretastatin A-4 resistant human HT-29 cells assessed as mitotic cells at 50 nM after 24 hrs by propidium iodide/immuno-staining method (reference value: 3.1 to 3.2%); assay type: functional
A2780cisR [7] = test: Vascular disrupting activity against human A2780cis cells xenografted in athymic nude mouse assessed as tumor necrosis at 100 mg/kg, ip after 24 hrs by hematoxylin and eosin staining based microscopic analysis; assay type: functional, organism-based
Method in brief: (§3)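 Athymic nude mice carried subcutaneous flank xenografts from 8 million cells. A single intraperitoneal dose of 100 mg/kg was given. After 24 h tumors were explanted, fixed in 5% formalin, paraffin-embedded and HE-stained for microscopic examination of vessels, hemorrhage and necrosis.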

HT-29 [8] = test: Cell cycle arrest in combretastatin A-4 resistant human HT-29 cells assessed as mitotic cells at 100 nM after 24 hrs by propidium iodide/immunostaining method (reference value: 3.1 to 3.2%); assay type: functional
Method in brief: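 HT-29 cells (200,000/well) were treated 24 h with 100 nM indole, 5 μM CA-4 or DMSO. Cells were trypsinized, fixed in 4% formaldehyde (20 min, RT) and permeabilized in 90% ice-cold methanol (30 min). They were immunostained with anti-phospho-histone H3 (Ser10) (5 μg/mL, 37 °C, 1 h) plus an AlexaFluor-488 secondary, then stained with PI/RNase (30 min, 37 °C). Flow cytometry of 10,000 single cells assigned G1/S/G2/M.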

[9] = Cell cycle arrest in human 518A2 cells assessed as accumulation at G2/M phase at 100 nM after 24 hrs by propidium iodide staining-based flow cytometry (reference value: 26.3%); assay type: functional
[10] = Cell cycle arrest in human 518A2 cells assessed as accumulation at G1 phase at 100 nM after 24 hrs by propidium iodide staining-based flow cytometry (reference value: 49.5%); assay type: functional
HT-29 [11] = test: Induction of cytoskeletal damage in combretastatin A-4 resistant human HT-29 cells xenografted in fertilized white leghorn chicken egg chorioallantoic membrane at 5 nmol after 24 hrs by hematoxylin and eosin staining based stereomicroscopic analysis; assay type: functional, cell-based
Method in brief: (§4)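 Pellets of 1×10^6 HT-29 cells in matrigel/serum-free RPMI placed on the CAM of fertilized eggs for 48 h. Then 5 nmol (100 µL of 50 µM in PBS) applied outside a silicon ring around the pellet; DMSO as control. Imaged by stereomicroscopy after 24 h. Micro-xenografts then explanted, formalin-fixed, paraffin-embedded and HE-stained.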

Gallus gallus = species on record: Gallus gallus; test: Cytotoxicity against fertilized white leghorn chicken egg chorioallantoic membrane microtumor model of CA-4 resistant human HT-29 cells assessed as reduction in embryo vitality at 5 nmol after 24 hrs; assay type: organism-based; details: ht-29, 24 h
HT-29 [12] = test: Antivascular activity against in combretastatin A-4 resistant human HT-29 cells xenografted in fertilized white leghorn chicken egg chorioallantoic membrane assessed as blood vessel destruction at 5 nmol after 24 hrs by hematoxylin and eosin staining based stereomicroscopic analysis; assay type: functional, cell-based; method in brief: as §1
A2780cisR [13] = test: Vascular disrupting activity against human A2780cis cells xenografted in athymic nude mouse assessed as disruption of blood vessel at 100 mg/kg, ip after 24 hrs by hematoxylin and eosin staining based microscopic analysis; assay type: functional, organism-based; method in brief: as §3
A2780cisR [14] = test: Vascular disrupting activity against human A2780cis cells xenografted in athymic nude mouse assessed as discoloration of tumor at 100 mg/kg, ip after 24 hrs; assay type: functional, organism-based; method in brief: as §2
Sus scrofa = species on record: Sus scrofa; test: Decrease in rate of porcine brain alpha/beta tubulin polymerization at 5 uM measured every 20 sec by microplate reader analysis
Chorioallantoic membrane = test: Antivascular activity in fertilized white leghorn chicken egg chorioallantoic membrane assessed as disruption of preformed blood vessel at 2.5 nmol after 12 hrs by stereomicroscopic analysis; assay type: functional, tissue-based; details: Gallus gallus
A2780cisR [15] = test: Antitumor activity against human A2780cis cells xenografted in athymic nude mouse assessed as reduction in tumor growth at 40 mg/kg, ip administered on day 3, 7, 10 and 14; assay type: functional, organism-based
1411HP [16] = test: Vascular disrupting activity against multidrug resistant human 1411HP cells xenografted in athymic nude mouse assessed as tumor necrosis at 100 mg/kg, ip after 24 hrs by hematoxylin and eosin staining based microscopic analysis; assay type: functional, organism-based; method in brief: as §3
HT-29 [17] = test: Cell cycle arrest in combretastatin A-4 resistant human HT-29 cells assessed as accumulation at G1 phase at 50 nM after 24 hrs by propidium iodide staining-based flow cytometry (reference value: 68.1 +/- 0.3%); assay type: functional
1411HP [18] = test: Vascular disrupting activity against multidrug resistant human 1411HP cells xenografted in athymic nude mouse assessed as hemorrhage at 100 mg/kg, ip after 24 hrs by hematoxylin and eosin staining based microscopic analysis; assay type: functional, organism-based; method in brief: as §3
HT-29 [19] = test: Induction of apoptosis in combretastatin A-4 resistant human HT-29 cells xenografted in fertilized white leghorn chicken egg chorioallantoic membrane at 5 nmol after 24 hrs by hematoxylin and eosin staining based stereomicroscopic analysis; assay type: functional, cell-based; method in brief: as §4
A2780cisR [20] = test: Vascular disrupting activity against human A2780cis cells xenografted in athymic nude mouse assessed as hemorrhage at 100 mg/kg, ip after 24 hrs by hematoxylin and eosin staining based microscopic analysis; assay type: functional, organism-based; method in brief: as §3

COc1cc(-c2ncn(C)c2-c2ccc3c(c2)c(Cl)cn3C)cc(OC)c1OC
mortality at 24 h [1]: 67%

COc1cc(-c2ncn(C)c2-c2ccc3c(c2)c(Cl)cn3C)cc(Br)c1OC.Cl
Activity (518A2): Active
Activity (HT-29 [2]): 15.2%
Activity (HT-29 [3]): Active
Ratio [4]: 4.4
Activity (1411HP [5]): Active
Activity (HT-29 [6]): 28%
Activity (A2780cisR [7]): Active
Activity (HT-29 [8]): 77.8%
Activity [9]: 33.9%
Activity [10]: 41%
Activity (HT-29 [11]): Active
Activity (Gallus gallus): Non-toxic
Activity (HT-29 [12]): Active
Activity (A2780cisR [13]): Active
Activity (A2780cisR [14]): Active
Activity (Sus scrofa): Active
Activity (Chorioallantoic membrane): Active
Activity (A2780cisR [15]): Active
Activity (1411HP [16]): Active
Activity (HT-29 [17]): 43.5%
Activity (1411HP [18]): Active
Activity (HT-29 [19]): Active
Activity (A2780cisR [20]): Active
